TRPC4 inh: inhibitors of mouse TRPC4 channel, primary screen, Fluo4 calcium, HEK293 TRPC4beta/mu-opioid cells. B-score at 10 µM. AID 2247, 2010. hit rate 0.39% among 300,000. DAMGO-evoked Fluo4 calcium flux; active compounds read low;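 active = B-score over 3 SD under the library average, no early fluorescence shift, positive overall ratio signal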
Target sequence (Q9QUQ5 whole entry, looked up): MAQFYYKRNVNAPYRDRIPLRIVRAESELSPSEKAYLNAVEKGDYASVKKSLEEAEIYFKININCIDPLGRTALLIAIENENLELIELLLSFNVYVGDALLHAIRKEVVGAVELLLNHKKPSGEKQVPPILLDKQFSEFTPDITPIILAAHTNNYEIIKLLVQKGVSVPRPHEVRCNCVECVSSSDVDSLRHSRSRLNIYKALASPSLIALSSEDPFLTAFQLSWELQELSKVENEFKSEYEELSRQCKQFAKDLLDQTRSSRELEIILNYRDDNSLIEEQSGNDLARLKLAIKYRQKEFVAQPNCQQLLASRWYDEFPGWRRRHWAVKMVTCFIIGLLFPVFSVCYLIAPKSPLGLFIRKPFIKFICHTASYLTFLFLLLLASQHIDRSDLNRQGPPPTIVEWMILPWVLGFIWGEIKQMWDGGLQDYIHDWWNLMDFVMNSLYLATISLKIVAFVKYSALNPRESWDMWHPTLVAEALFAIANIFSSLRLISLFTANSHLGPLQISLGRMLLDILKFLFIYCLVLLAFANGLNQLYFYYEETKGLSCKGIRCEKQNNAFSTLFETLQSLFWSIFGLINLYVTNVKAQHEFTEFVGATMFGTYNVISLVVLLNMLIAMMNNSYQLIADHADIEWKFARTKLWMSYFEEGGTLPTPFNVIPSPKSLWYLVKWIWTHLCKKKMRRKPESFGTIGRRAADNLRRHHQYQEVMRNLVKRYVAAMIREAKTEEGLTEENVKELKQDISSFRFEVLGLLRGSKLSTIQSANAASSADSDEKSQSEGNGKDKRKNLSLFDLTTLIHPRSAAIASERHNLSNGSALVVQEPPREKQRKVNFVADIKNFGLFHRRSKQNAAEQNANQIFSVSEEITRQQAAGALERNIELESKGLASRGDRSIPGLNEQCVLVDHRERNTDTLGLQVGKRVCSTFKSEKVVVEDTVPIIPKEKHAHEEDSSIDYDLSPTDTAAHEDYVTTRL
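material = TRPC4beta/mu-opioid receptor HEK293 cell line | probe or stimulus = sequential submaximal and maximal DAMGO stimulation | compound dosing = one concentration per compound | measured by = Fluo4 Ca2+ flux fluorescence | evaluation = integrated fluorescence ratio relative to baseline, converted to per-well B score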
TRPC4 PAM: positive allosteric modulators of TRPC4, primary screen, cell-based, mouse TRPC4beta, HEK293 mu-opioid, Fluo-4 calcium. Short transient receptor potential channel 4 (Mus musculus), Q9QUQ5. B-score at 10 µM. hit rate 0.42% among 310,000. DAMGO EC20, Fluo-4 Ca2+ flux; active compounds read high;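 active = B-score of calcium response area above 5 SD of library B-scores, with initial fluorescence ratio within 5 SD of library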
TRPC6 inhibitor: mouse TRPC6 channel inhibitors, primary screen, cell-based, HEK293, membrane potential dye | Short transient receptor potential channel 6 (Mus musculus), Q61143 | ACh-evoked depolarization; active compounds read low | B-score at 10 µM | hit rate 1.1% among 310,000 | AID 2553, 2010;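 active = B-score under library mean minus 3 SD, initial fluorescence not abnormally high, positive integrated signal ratio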;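 note: B-score derived from integrated fluorescence ratio over the kinetic read; more negative B-score means stronger inhibition of depolarization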
TRPC6 act: mouse TRPC6 channel activators, primary screen, cell-based, HEK293, membrane potential dye | Short transient receptor potential channel 6 (Mus musculus), Q61143 | HEK293-TRPC6 membrane potential dye fluorescence; active compounds read high | B-score at 10 µM | hit rate 0.13% among 310,000;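 active = B-score of the integrated fluorescence ratio above library mean plus 3 SD, and starting fluorescence ratio within library mean plus 5 SD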;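 note: higher score means more depolarization so channel activation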
TRPC4 agonist: activators of mouse TRPC4 channel, primary screen, Fluo4 calcium, HEK293 TRPC4beta/mu-opioid cells; Short transient receptor potential channel 4 (Mus musculus), Q9QUQ5; Fluo4 calcium fluorescence; active compounds read high; B-score at 10 µM; hit rate 0.49% among 310,000; AID 2237, 2010;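 active = B-score above 5 SD of library B-scores, and initial fluorescence ratio not above library mean plus 5 SD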;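 note: positive B-score marks a calcium rise read as TRPC4 activation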
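Test system: HEK293 cells stably co-expressing mouse TRPC4beta and mu-opioid receptor | Schedule: Fluo4 dye loading 45 min at room temperature, 110 s recording | Measured by: Kinetic Fluo4 calcium fluorescence, 5 s baseline at 1 Hz | Evaluation: B score of integrated ratio | Controls: Buffer (low) and maximal DAMGO (high)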
TRPC4 sel inh 2: second check of whether TRPC6 inhibitors also affect mouse TRPC4 | hit rate 42% among 920 | inhibition, % at 10 µM | HEK293 TRPC4/MOR, membrane potential dye fluorescence; channel activated by saturating DAMGO dose | AID 2776 | shares compounds with TRPC6 inhibitor;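 active = compounds whose fluorescence signal differed from control wells by over 3 SD, either direction, in both duplicate plates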
TRPC4 spec: mouse TRPC4 modulation by TRPC6 hits, confirmation, selectivity assay for TRPC6 inhibitor project, cell-based, HEK293 TRPC4/mu-opioid, membrane potential dye; shares compounds with TRPC6 inhibitor; membrane potential fluorescence; activity change, negative = inhibition, % at 10 µM; hit rate 61% among 920; AID 2777, 2010;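 active = rise or fall in signal beyond 3 SD of buffer-only wells in both replicate plates, either sign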;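 note: integrated kinetic ratio of fluorescence range over baseline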
HEK293 MPD ctr 2-1: nonspecific membrane potential effects, parental HEK293, confirmation, counter-screen for TRPC6 inhibitor project, cell-based, second counter screen | AID 2779, 2010 | shares compounds with TRPC6 inhibitor | hit rate 31% among 920 | signal change vs control, % at 10 µM | parental HEK293 membrane potential dye fluorescence; maximal acetylcholine challenge after compound addition;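 active = membrane potential signal moving either way by over 3 SD of the maximum-effect control, in both duplicate plates, meaning non-specific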
HEK293 MPD ctr-1: membrane potential modulation in parental HEK293, confirmation, counter-screen for TRPC6 inhibitor project, cell-based; membrane potential signal change, % at 10 µM; hit rate 60% among 920; shares compounds with TRPC6 inhibitor; AID 2780, 2010; parental HEK293 membrane potential dye fluorescence;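 active = membrane potential signal shifting up or down by more than 3 SD of buffer-only wells, on both duplicate plates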
HEK293 MPD ctr-2: parental HEK293 membrane potential modulation, confirmation, counter-screen for TRPC6 modulator project, cell-based. shares compounds with TRPC6 inhibitor. membrane potential dye fluorescence. membrane potential signal change, % at 10 µM. hit rate 51% among 2,400. AID 488924, 2010;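 active = membrane potential signal moves up or down beyond 5 SD from buffer-only wells, on both duplicate plates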
HEK293 MPD ctr 2-2: second check of TRPC6 modulator effects in parental HEK293 cells; shares compounds with TRPC6 inhibitor; membrane potential dye fluorescence; after compound, maximal acetylcholine stimulation; inhibition, % at 10 µM; hit rate 14% among 2,400; AID 488926;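 active = membrane potential signal drops by more than 5 SD from the mean control signal, in both duplicate plates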
TRPC4 ctr mod: TRPC4 modulation by TRPC6 hit compounds, confirmation, selectivity assay for TRPC6 modulator project, cell-based, HEK293 TRPC4/mu-opioid, membrane potential dye, mouse; membrane potential fluorescence; hit rate 69% among 2,400; percent change from control (negative = decrease, positive = increase), % at 10 µM; shares compounds with TRPC6 inhibitor;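 active = membrane potential signal moved up or down beyond 5 SD of buffer control wells, in both duplicate plates, actives on both sides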
TRPC4 ctr inh 2: mouse TRPC4 off-target activity of TRPC6 modulators, second screen. shares compounds with TRPC6 inhibitor. HEK293 TRPC4/mu-opioid, membrane potential dye fluorescence; stimulated with maximal-effect DAMGO. hit rate 55% among 2,400. inhibition, % at 10 µM;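 active = drop in membrane potential signal beyond 5 SD of the control wells in both duplicate plates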;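 note: TRPC4 counter screen for TRPC6 hits run under conditions tuned for TRPC6 not TRPC4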
TRPC6 inh conf: mouse TRPC6 channel inhibitors, confirmation, HEK293 cells, membrane potential dye, duplicate | ACh-evoked depolarization | AID 488960, 2010 | hit rate 43% among 3,300 | shares compounds with TRPC6 inhibitor | inhibition, % at 10 µM;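 active = fluorescence ratio falls more than 5 SD below the full-stimulation control mean, in both duplicate runs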;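 note: integrated fluorescence ratio of peak minus minimum over baseline after agonist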
TRPC6 act confirm: mouse TRPC6 channel activators, confirmation, HEK293 cells, membrane potential dye, duplicate | HEK293-TRPC6 membrane potential dye fluorescence, FDSS | shares compounds with TRPC6 inhibitor | hit rate 11% among 2,800 | AID 488961, 2010 | activation, % at 10 µM;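 active = ratio signal rise beyond 5 SD above unstimulated control wells' mean, seen in both duplicate runs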
Large screens that a line does not name were inactive (follow-up assays come after a bar, where shown). In the library only some 2.3% were active in any assay of this set; here they are far more common.

Cc1cccc(/C=N/NC(=O)c2cccc([N+](=O)[O-])c2)n1	none
Cc1ccccc1NS(=O)(=O)c1ccc2[nH]c(=O)[nH]c2c1	none
Cc1cc(C)nc(/N=C(\N)Nc2cc([N+](=O)[O-])ccc2C)n1	TRPC6 inhibitor -7.1 | HEK293 MPD ctr-2 -166% | HEK293 MPD ctr 2-2 inactive | TRPC4 ctr mod -28% | TRPC4 ctr inh 2 48% | TRPC6 inh conf 58% | TRPC6 act confirm inactive
CCOc1ccc(-c2noc(CCC(=O)NCCc3ccccc3)n2)cc1OC	none
CN1C(=S)N(c2cccnc2)C(=O)/C1=C\c1ccc(N(C)C)cc1	TRPC6 act 13 | HEK293 MPD ctr-2 356% | HEK293 MPD ctr 2-2 inactive | TRPC4 ctr mod 108% | TRPC4 ctr inh 2 inactive | TRPC6 inh conf inactive | TRPC6 act confirm 106%
COc1ccc(CC(=O)Nc2ccccc2N2CCCCC2)cc1OC	none
COc1ccccc1CNC(=O)C1CCN(Cc2nc(-c3cccc(Cl)c3)oc2C)CC1	TRPC6 inhibitor -9.5 | HEK293 MPD ctr-2 115% | HEK293 MPD ctr 2-2 inactive | TRPC4 ctr mod 15% | TRPC4 ctr inh 2 97% | TRPC6 inh conf inactive
C[n+]1cccc(/C=N/Nc2nc(Cl)c(C#N)c(Cl)c2Cl)c1	TRPC6 inhibitor -6.2 | HEK293 MPD ctr-2 inactive | HEK293 MPD ctr 2-2 80% | TRPC4 ctr mod -14% | TRPC4 ctr inh 2 inactive | TRPC6 inh conf inactive | TRPC6 act confirm inactive
COc1cc(C(=O)NCC(c2cccnc2)N2CCN(c3ccc(F)cc3)CC2)cc(OC)c1OC (centres undefined)	none
COCc1cc(CN(C)C(=O)c2oc3c(F)cccc3c2C)[nH]n1	none
N=c1c(C(=O)NCc2ccco2)cc2c(=O)n3ccccc3nc2n1CC1CCCO1 (centres undefined)	none
[O-]/C(=C(\C(=S)NCc1ccccc1)[n+]1ccccc1)c1ccc(Cl)cc1	none
COc1ccc(CCn2c(=N)c(C(=O)NC3CCCC3)cc3c(=O)n4ccccc4nc32)cc1	TRPC6 inhibitor -6.5 | HEK293 MPD ctr-2 169% | HEK293 MPD ctr 2-2 114% | TRPC4 ctr mod 26% | TRPC4 ctr inh 2 86% | TRPC6 inh conf 64% | TRPC6 act confirm inactive
Cc1cccc(-c2nc(=S)c3c(n2Cc2ccco2)CCCC3)c1	TRPC6 inhibitor -6.28 | HEK293 MPD ctr-2 183.5% | HEK293 MPD ctr 2-2 inactive | TRPC4 ctr mod 42.0% | TRPC4 ctr inh 2 inactive | TRPC6 inh conf inactive
CC(C)(C(=O)O)c1ccc([C@H](O)CCCN2CCC(C(O)(c3ccccc3)c3ccccc3)CC2)cc1	none
O=C(c1ccco1)N1N=C(C2CCCCC2)CC1(O)C(F)(F)F (centres undefined)	none
O=C(CCOc1ccccc1)OCC(=O)c1cc2ccccc2o1	TRPC6 inhibitor -9.3 | TRPC4 sel inh 2 inactive | TRPC4 spec inactive | HEK293 MPD ctr 2-1 inactive | HEK293 MPD ctr-1 inactive | TRPC6 inh conf inactive | TRPC6 act confirm inactive
COc1cc(C(=O)OCC(=O)Nc2c(F)c(F)c(F)c(F)c2F)cc(OC)c1OC	TRPC6 inhibitor -5.4 | HEK293 MPD ctr-2 inactive | HEK293 MPD ctr 2-2 inactive | TRPC4 ctr mod inactive | TRPC4 ctr inh 2 inactive | TRPC6 inh conf inactive | TRPC6 act confirm inactive
COc1ccc(S(=O)(=O)Nc2cccc(F)c2C)cc1C(=O)N1CCOCC1	none
Cc1ccc2nc(-c3ccncc3)cc(-c3ccccc3)c2c1	none
COc1ccc(OC)c(Cc2nnc(CCC(=O)NCc3nc4ccccc4s3)o2)c1	none
COc1ccccc1/C=C1\SC(=S)N(CCC(=O)N2CCN(C)CC2)C1=O	TRPC6 inhibitor -5.3 | HEK293 MPD ctr-2 inactive | HEK293 MPD ctr 2-2 inactive | TRPC4 ctr mod inactive | TRPC4 ctr inh 2 44% | TRPC6 inh conf inactive | TRPC6 act confirm inactive
CC(C)C(O)(C#CCN1CCCCC1)c1ccccc1 (centres undefined)	TRPC6 inhibitor -6.64 | TRPC4 sel inh 2 inactive | TRPC4 spec 4.9% | HEK293 MPD ctr 2-1 -61.0% | HEK293 MPD ctr-1 7.8% | TRPC6 inh conf 70.9%

Compound activity (PubChem)
